In ChEMBL document CHEMBL2169796, “Antiproliferative and antimigratory actions of synthetic long chain n-3 monounsaturated fatty acids in breast cancer cells that overexpress cyclooxygenase-2” (J Med Chem, 2012):
Active and inactive are the calls of the source. No cut-off for these calls is given here.

Assays:
[1] = tested on: MDA-MB-468; assay: Proapoptotic activity in human MDA-MB-468 cells assessed as activation of caspase-3 by luminometry; type: functional, cell-based
[2] = biological target: T1, Prostaglandin G/H synthase 2 (Homo sapiens) (UniProt P35354); assay: Inhibition of peroxidase activity of COX-2 overexpressed in human MDA-MB-468 cells at 50 uM by spectrophotometry; values are per cent of control
T1 sequence (whole entry): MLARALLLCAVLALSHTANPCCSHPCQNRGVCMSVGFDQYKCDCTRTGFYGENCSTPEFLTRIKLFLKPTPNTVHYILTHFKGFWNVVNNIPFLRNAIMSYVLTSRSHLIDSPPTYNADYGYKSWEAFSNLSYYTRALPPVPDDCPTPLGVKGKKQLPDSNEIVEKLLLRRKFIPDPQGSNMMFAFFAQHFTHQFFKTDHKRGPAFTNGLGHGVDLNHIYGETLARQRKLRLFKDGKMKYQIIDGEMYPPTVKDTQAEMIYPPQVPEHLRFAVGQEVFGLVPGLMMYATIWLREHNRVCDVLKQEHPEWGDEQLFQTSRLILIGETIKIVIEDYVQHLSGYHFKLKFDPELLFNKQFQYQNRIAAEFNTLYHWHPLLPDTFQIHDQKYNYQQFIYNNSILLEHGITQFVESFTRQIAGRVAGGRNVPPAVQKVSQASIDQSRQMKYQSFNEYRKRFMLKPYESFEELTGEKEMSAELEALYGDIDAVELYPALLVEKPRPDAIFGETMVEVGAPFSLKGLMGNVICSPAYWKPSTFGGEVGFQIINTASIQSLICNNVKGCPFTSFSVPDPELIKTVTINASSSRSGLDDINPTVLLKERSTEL

[3] = tested on: MDA-MB-468; assay: Antiproliferative activity against human MDA-MB-468 cells after 24 hrs by MTT assay; type: functional, cell-based
[4] = biological target: T1, Prostaglandin G/H synthase 2 (Homo sapiens); assay: Inhibition of COX-2 overexpressed in human MDA-MB-468 cell lysate assessed as reduction in arachidonic acid-induced PGE2 formation at 50 uM by LC-MS-MS assay; type: cell-free
Procedure, shortened: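 Lysate of confluent COX-2-overexpressing MDA-MB-468 cells incubated with heme (10 μM), arachidonic acid (20 μM) and analogue (50 μM) in Tris-HCl 100 mM pH 8.0; quenched with ice-cold acetonitrile plus PGE2-d4, SPE cleanup, PGE2 quantified by negative-ion ESI LC-MS-MS.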

[5] = tested on: MDA-MB-468; assay: Antiproliferative activity against human MDA-MB-468 cells after 48 hrs by MTT assay; type: functional, cell-based; details: MDA-MB-468, 48 h
[6] = tested on: MDA-MB-468; assay: Inhibition of cell invasion in human MDA-MB-468 cells overexpressing COX-2 at 20 uM after 20 hrs by matrigel droplet assay relative to untreated-control; type: functional
Procedure, shortened: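 Cells (3.5 × 10^6/mL) mixed with Matrigel, 20 μL droplets set 5 min at 37 °C, then covered with endothelial growth medium-2 with 10% FBS containing fatty acid (10 or 20 μM) for 20 h at 37 °C, 5% CO2; cells migrating out of droplets counted by phase-contrast microscopy, vs DMSO control.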

[7] = biological target: T1, Prostaglandin G/H synthase 2 (Homo sapiens); assay: Inhibition of COX2 overexpressed in human MDA-MB-468 cells assessed as reduction in basal PGE2 level at 50 uM over 48 hrs by LC-MS-MS assay relative to control; type: cell-based
Procedure, shortened: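 Intact COX-2-overexpressing MDA-MB-468 cells given fatty acid (50 μM) for 48 h without added substrate; basal PGE2 in medium measured by LC-MS-MS, as % of control.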

[8] = tested on: MDA-MB-468; assay: Cytotoxicity against human MDA-MB-468 cells assessed as reduction in viable cells after 48 hrs by trypan blue exclusion assay; type: functional
Procedure, shortened: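 COX-2-overexpressing MDA-MB-468 transfectants exposed to fatty acids at 20 and 50 μM for 48 h; viable cells counted by trypan blue exclusion, expressed as decrease from control.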

[9] = biological target: T1, Prostaglandin G/H synthase 2 (Homo sapiens); assay: Inhibition of COX2 overexpressed in human MDA-MB-468 cells assessed as reduction in arachidonic acid-induced PGE2 production at 50 uM over 48 hrs by LC-MS-MS assay relative to control; values are per cent of control
[10] = biological target: T1, Prostaglandin G/H synthase 2 (Homo sapiens); assay: Inhibition of COX2 overexpressed in human MDA-MB-468 cells assessed as reduction in basal PGE2 level at 50 uM over 48 hrs by LC-MS-MS assay relative to control; values are per cent of control
[11] = tested on: MDA-MB-468; assay: Inhibition of cell invasion in human MDA-MB-468 cells overexpressing COX-2 at 20 uM after 20 hrs by matrigel droplet assay relative to untreated-control; values are per cent of control; details: MDA-MB-468, 20 h
[12] = biological target: T1, Prostaglandin G/H synthase 2 (Homo sapiens); assay: Inhibition of COX-2 overexpressed in human MDA-MB-468 cell lysate assessed as reduction in arachidonic acid-induced PGE2 formation at 50 uM by LC-MS-MS assay; values are per cent of control
[13] = tested on: MDA-MB-468; assay: Inhibition of cell invasion in human MDA-MB-468 cells overexpressing COX-2 at 10 uM after 20 hrs by matrigel droplet assay relative to untreated-control; values are per cent of control; details: MDA-MB-468, 20 h

Compound: CC/C=C\CCCCCCCCCCCCCCC(=O)O
- EC50 [1]: 43 µM
- residual activity [2]: 71%
- Activity [3]: Dose-dependent effect
- inhibition [4]: Active
- IC50 [5]: 36 µM
- inhibition [6]: inactive
- inhibition [7]: inactive
- Activity [8]: 20%

Compound: CC/C=C\CCCCCCCCCCCCCCCCC(=O)O
- residual activity [9]: 40%
- residual activity [10]: 49%
- EC50 [1]: 12 µM
- residual activity [2]: 54%
- level, % of control at 20 µM [11]: 59%
- Activity [3]: Dose-dependent effect
- IC50 [5]: 9.3 µM
- Activity [8]: inactive
- residual activity [12]: 42%

Compound: CC/C=C\CCCCCCCCCCCCCCCCCC(=O)O
- residual activity [9]: 40%
- residual activity [10]: 45%
- level, % of control at 10 µM [13]: 48%
- EC50 [1]: 26 µM
- residual activity [2]: 58%
- level, % of control at 20 µM [11]: 48%
- Activity [3]: Dose-dependent effect
- IC50 [5]: 21 µM
- Activity [8]: inactive
- residual activity [12]: 42%

Compound: CC/C=C\C/C=C\C/C=C\C/C=C\C/C=C\CCCC(=O)O [ICOSAPENT]
- EC50 [1]: > 100 µM
- IC50 [5]: > 100 µM

Compound: CCCCC/C=C\C/C=C\C/C=C\C/C=C\CCCC(=O)O [ARACHIDONIC ACID]
- EC50 [1]: > 100 µM
- IC50 [5]: > 100 µM

Compound: CC/C=C\CCCCCCCCCCCCCCCC(=O)O
- residual activity [10]: 46%
- EC50 [1]: 43 µM
- residual activity [2]: 62%
- level, % of control at 20 µM [11]: 75%
- Activity [3]: Dose-dependent effect
- IC50 [5]: 31 µM
- Activity [8]: inactive
- residual activity [12]: 42%

Compound: CC/C=C\CCCCCCCCCCCC(=O)O
- EC50 [1]: > 100 µM
- Activity [3]: Dose-dependent effect
- IC50 [5]: > 100 µM
- inhibition [6]: inactive
- inhibition [7]: inactive
- Activity [8]: 25%

Compound: CC/C=C\CCCCCCCCCCCCCC(=O)O
- EC50 [1]: 54 µM
- Activity [3]: Dose-dependent effect
- IC50 [5]: > 100 µM
- inhibition [6]: inactive
- inhibition [7]: inactive
- Activity [8]: inactive

Compound: CC/C=C\CCCCCCCCCCCCC(=O)O
- EC50 [1]: 69 µM
- Activity [3]: Dose-dependent effect
- IC50 [5]: > 100 µM
- inhibition [6]: inactive
- inhibition [7]: inactive
- Activity [8]: inactive
